# Measured values as given in ChEMBL document CHEMBL1828575, “Design, synthesis and antiproliferative activities of biarylolefins based on polyhydroxylated and carbohydrate scaffolds” (Eur J Med Chem, 2011).
# Tests used:
# Format in all cases: functional
# SN12C = assay: Cytotoxicity against human SN12C cells assessed as cellular growth at 10 uM after 48 hrs by SRB assay
# In short: (§1)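 NCI-60 panel lines grown in RPMI 1640 with 5% FBS and 2 mM L-glutamine. Plated at 5000–40,000 cells/well and preincubated 24 h at 37 °C, 5% CO₂, with time-zero plates fixed in TCA. Compounds, dissolved in DMSO and diluted in medium, were applied for 48 h. Cells were TCA-fixed (10% final for adherent, 16% for suspension) and stained with 0.4% SRB in 1% acetic acid. Dye was solubilised in 10 mM Tris base and read at 515 nm; growth was expressed as a percentage of untreated control.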
# CCRF-CEM = assay: Antitumor activity against human CCRF-CEM cells after 48 hrs by SRB assay
# In short: (§2)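 NCI60 panel in RPMI 1640 with 5% FBS and 2 mM L-glutamine. Cells were plated at 5000–40,000/well by doubling time, held 24 h, then time-zero plates were TCA-fixed. Five concentrations (10-fold or half-log dilutions of DMSO stocks) were applied for 48 h at 37 °C, 5% CO2. Cells were fixed with cold TCA (10% final adherent, 16% suspension) and stained with 0.4% SRB. Bound dye was dissolved in 10 mM Tris and read at 515 nm. GI50, TGI and LC50 were calculated per line.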
# NCI-H226 = assay: Antitumor activity against human NCI-H226 cells after 48 hrs by SRB assay; conditions: NCI-H226, 48 h; in short: as §2
# T47D = assay: Cytotoxicity against human T47D cells assessed as cellular growth at 10 uM after 48 hrs by SRB assay; in short: as §1
# UO-31 [1] = assay: Antitumor activity against human UO31 cells after 48 hrs by SRB assay; conditions: UO-31, 48 h
# In short: (§3)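 NCI60 panel cells grown in RPMI 1640 with 5% FBS and 2 mM L-glutamine, plated at 5000–40,000 cells/well and preincubated 24 h at 37 °C, 5% CO₂. Compound was added from DMSO at five concentrations, 10-fold or 1/2 log dilutions, then incubated 48 h.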
# MDA-MB-231 = assay: Cytotoxicity against human MDA-MB-231 cells assessed as cellular growth at 10 uM after 48 hrs by SRB assay; in short: as §1
# SNB-75 = assay: Antitumor activity against human SNB75 cells after 48 hrs by SRB assay; conditions: SNB-75, 48 h; for CC50: read-out: LC50 (the source's name); in short: as §3
# IGROV-1 = assay: Cytotoxicity against human IGROV1 cells assessed as cellular growth at 10 uM after 48 hrs by SRB assay
# In short: (§4)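 NCI60 single-dose screen of cells in RPMI 1640 with 5% FBS and 2 mM L-glutamine, preincubated 24 h at 37 °C, 5% CO₂. Cells were then exposed 48 h to compound added from DMSO stock. TCA-fixed, stained with 0.4% SRB in 1% acetic acid, dye solubilised in 10 mM Tris base and read at 515 nm. Growth is given as percent of untreated control.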
# MCF7 [2] = assay: Cytotoxicity against human MCF7 cells assessed as cellular growth at 10 uM after 48 hrs by SRB assay; in short: as §1
# OVCAR-3 = assay: Antitumor activity against human OVCAR3 cells after 48 hrs by SRB assay; conditions: OVCAR-3, 48 h; for CC50: read-out: LC50 (the source's name); in short: as §2
# HCT-116 = assay: Antitumor activity against human HCT116 cells after 48 hrs by SRB assay; conditions: HCT-116, 48 h; in short: as §2
# A549 = assay: Cytotoxicity against human A549 cells assessed as cellular growth at 10 uM after 48 hrs by SRB assay; in short: as §4
# HCT-15 [3] = assay: Cytotoxicity against human HCT15 cells assessed as cellular growth at 10 uM after 48 hrs by SRB assay; in short: as §4
# HL-60(TB) = assay: Cytotoxicity against human HL-60(TB) cells assessed as cellular growth at 10 uM after 48 hrs by SRB assay
# SK-OV-3 = assay: Antitumor activity against human SKOV3 cells after 48 hrs by SRB assay; conditions: SK-OV-3, 48 h; in short: as §3
# TK-10 = assay: Cytotoxicity against human TK10 cells assessed as cellular growth at 10 uM after 48 hrs by SRB assay; in short: as §1
# SK-MEL-2 [4] = assay: Antitumor activity against human SK-MEL-2 cells after 48 hrs by SRB assay; conditions: SK-MEL-2, 48 h; for CC50: read-out: LC50 (the source's name); in short: as §3
# SR = assay: Antitumor activity against human SR cells after 48 hrs by SRB assay; in short: as §3
# CAKI-1 = assay: Cytotoxicity against human Caki1 cells assessed as cellular growth at 10 uM after 48 hrs by SRB assay; in short: as §4
# HCT-15 [5] = assay: Antiproliferative activity against human HCT15 cells after 48 hrs by SRB assay; conditions: HCT-15, 48 h
# In short: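 NCI60 screen: cells grown in RPMI 1640 with 5% FBS and 2 mM L-glutamine, plated at 5000–40,000 cells/well by doubling time, preincubated 24 h at 37 °C with 5% CO2. Compounds were diluted from DMSO stocks and given for 48 h, at five concentrations for dose response. A time-zero plate was TCA-fixed. Cells were TCA-fixed, stained with 0.4% SRB and read at 515 nm, with growth expressed relative to untreated controls.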
# Malme-3M = assay: Cytotoxicity against human MALME-3M cells assessed as cellular growth at 10 uM after 48 hrs by SRB assay; in short: as §1
# UO-31 [6] = assay: Cytotoxicity against human UO31 cells assessed as cellular growth at 10 uM after 48 hrs by SRB assay; in short: as §1
# MCF7 [7] = assay: Cytotoxicity against human MCF7 cells at 10^-6 M after 72 hrs by MTS assay; conditions: MCF7, 72 h, read-out: GI
# SK-MEL-2 [8] = assay: Cytotoxicity against human SK-MEL-2 cells assessed as cellular growth at 10 uM after 48 hrs by SRB assay; in short: as §1
# [9] = read-out: LC50 (the source's name)
# [10] = read-out: pLC50 (the source's name) (converted)
structure (smiles),measurement,setting,value
COc1ccc(/C(=C2\O[C@@H]([C@H]3COC(C)(C)O3)[C@H]3OC(C)(C)O[C@@H]23)c2cc(OC)c(OC)c(OC)c2)cc1O,Activity,SN12C,84.5%
same,GI50,CCRF-CEM; read-out: GI50,5.45 µM
same,CC50,CCRF-CEM; [9],> 100 µM
same,TGI,CCRF-CEM; read-out: TGI,> 100 µM
same,GI50,CCRF-CEM; read-out: pGI50 (converted),5.5 µM
same,CC50,CCRF-CEM; [10],> 100 µM
same,TGI,CCRF-CEM; read-out: pTGI,> 100 µM
same,GI50,NCI-H226; read-out: GI50,64.7 µM
same,CC50,NCI-H226; [9],> 100 µM
same,TGI,NCI-H226; read-out: TGI,> 100 µM
same,GI50,NCI-H226; read-out: pGI50 (converted),64.6 µM
same,CC50,NCI-H226; [10],> 100 µM
same,TGI,NCI-H226; read-out: pTGI (converted),> 100 µM
same,Activity,T47D,115.08%
same,GI50,UO-31 [1]; read-out: GI50,21.7 µM
same,CC50,UO-31 [1]; [9],> 100 µM
same,TGI,UO-31 [1]; read-out: TGI,70.4 µM
same,GI50,UO-31 [1]; read-out: pGI50 (converted),21.9 µM
same,CC50,UO-31 [1]; [10],> 100 µM
same,TGI,UO-31 [1]; read-out: pTGI (converted),70.8 µM
same,Activity,MDA-MB-231,54.45%
same,GI50,SNB-75,2.89 µM
same,TGI,SNB-75,7.44 µM
same,CC50,SNB-75,> 100 µM
same,Activity,IGROV-1,92.61%
same,Activity,MCF7 [2],60.66%
same,GI50,OVCAR-3,2.39 µM
same,TGI,OVCAR-3,5.67 µM
same,CC50,OVCAR-3,21.7 µM
same,GI50,HCT-116,> 100 µM
same,LC50 (concentration giving 50% net cell kill),HCT-116,> 100 µM
same,TGI,HCT-116,> 100 µM
same,Activity,A549,80.05%
same,Activity,HCT-15 [3],32.51%
same,Activity,HL-60(TB),-0.37%
same,GI50,SK-OV-3; read-out: GI50,12.6 µM
same,CC50,SK-OV-3; [9],> 100 µM
same,TGI,SK-OV-3; read-out: TGI,91.7 µM
same,GI50,SK-OV-3; read-out: pGI50 (converted),12.6 µM
same,CC50,SK-OV-3; [10],> 100 µM
same,TGI,SK-OV-3; read-out: pTGI (converted),91.2 µM
same,Activity,TK-10,116.76%
same,GI50,SK-MEL-2 [4],1.53 µM
same,TGI,SK-MEL-2 [4],4.12 µM
same,CC50,SK-MEL-2 [4],24.1 µM
same,GI50,SR; read-out: GI50,6.1 µM
same,CC50,SR; [9],> 100 µM
same,TGI,SR; read-out: TGI,> 100 µM
same,GI50,SR; read-out: pGI50 (converted),6.17 µM
same,CC50,SR; [10],> 100 µM
same,TGI,SR; read-out: pTGI,> 100 µM
same,Activity,CAKI-1,110.64%
same,CC50,HCT-15 [5]; [9],> 100 µM
same,CC50,HCT-15 [5]; [10],> 100 µM
same,Activity,Malme-3M,69.57%
same,Activity,UO-31 [6],123.08%
COc1ccc(/C(=C2/O[C@@H]([C@H]3COC(C)(C)O3)[C@H]3OC(C)(C)O[C@@H]23)c2cc(OC)c(OC)c(OC)c2)cc1O,Activity,SN12C,57.72%
same,GI50,CCRF-CEM; read-out: GI50,3.75 µM
same,CC50,CCRF-CEM; [9],> 100 µM
same,TGI,CCRF-CEM; read-out: TGI,> 100 µM
same,GI50,CCRF-CEM; read-out: pGI50 (converted),3.72 µM
same,CC50,CCRF-CEM; [10],> 100 µM
same,TGI,CCRF-CEM; read-out: pTGI,> 100 µM
same,inhibition of growth at 1 µM,MCF7 [7],0%
same,GI50,NCI-H226; read-out: GI50,2.59 µM
same,CC50,NCI-H226; [9],> 100 µM
same,TGI,NCI-H226; read-out: TGI,> 100 µM
same,GI50,NCI-H226; read-out: pGI50 (converted),25.7 µM
same,CC50,NCI-H226; [10],> 100 µM
same,TGI,NCI-H226; read-out: pTGI (converted),> 100 µM
same,Activity,T47D,120.98%
same,GI50,UO-31 [1]; read-out: GI50,7.53 µM
same,CC50,UO-31 [1]; [9],> 100 µM
same,TGI,UO-31 [1]; read-out: TGI,77.8 µM
same,GI50,UO-31 [1]; read-out: pGI50 (converted),7.59 µM
same,CC50,UO-31 [1]; [10],> 100 µM
same,TGI,UO-31 [1]; read-out: pTGI (converted),77.6 µM
same,Activity,MDA-MB-231,43.9%
same,GI50,SNB-75,1.8 µM
same,TGI,SNB-75,6.31 µM
same,CC50,SNB-75,53.5 µM
same,GI50,OVCAR-3,2.38 µM
same,TGI,OVCAR-3,5.34 µM
same,CC50,OVCAR-3,22.9 µM
same,GI50,HCT-116,4.14 µM
same,LC50 (concentration giving 50% net cell kill),HCT-116,> 100 µM
same,TGI,HCT-116,> 100 µM
same,Activity,A549,84.24%
same,Activity,HCT-15 [3],26.94%
same,Activity,HL-60(TB),20.71%
same,GI50,SK-OV-3; read-out: GI50,4.11 µM
same,CC50,SK-OV-3; [9],> 100 µM
same,TGI,SK-OV-3; read-out: TGI,3.85 µM
same,GI50,SK-OV-3; read-out: pGI50 (converted),4.68 µM
same,CC50,SK-OV-3; [10],> 100 µM
same,TGI,SK-OV-3; read-out: pTGI (converted),18.6 µM
same,Activity,TK-10,109.18%
same,GI50,SK-MEL-2 [4],57.9 µM
same,TGI,SK-MEL-2 [4],> 100 µM
same,CC50,SK-MEL-2 [4],> 100 µM
same,GI50,SR; read-out: GI50,6.27 µM
same,CC50,SR; [9],> 100 µM
same,TGI,SR; read-out: TGI,> 100 µM
same,GI50,SR; read-out: pGI50 (converted),6.31 µM
same,CC50,SR; [10],> 100 µM
same,TGI,SR; read-out: pTGI,> 100 µM
same,Activity,CAKI-1,93.05%
same,Activity,SK-MEL-2 [8],103.26%
same,Activity,UO-31 [6],49.1%
